One data set relates to Pseudomonas aeruginosa. Description: Antimicrobial activity against Pseudomonas aeruginosa ATCC 27853 after 24 hrs by broth micro-dilution method. The settings on record: ATCC 27853, 24 h. The format is functional. (Dilution methods test growth across graded concentrations, often in twofold steps.)
Data set [1] in a line: Toxicity in RBC assessed as hemolysis. In kind it is cell-based, Erythrocyte. Particulars: for HC10: erythrocyte; for HC50: red blood cells (RBC). The method in brief:
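Hemolysis of red blood cells measured over a concentration range. H10 and H50 are the concentrations giving 10% and 50% hemolysis.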

For a further data set, the system named is Bacillus subtilis. Briefly: Antimicrobial activity against Bacillus subtilis BR151 after 24 hrs by broth micro-dilution method. The format is functional. The settings on record: BR151, 24 h.
The test system of data set [2] is Escherichia coli. Description: Antimicrobial activity against Escherichia coli JM109 after 24 hrs by broth micro-dilution method. The format is functional. The settings on record: JM109, 24 h.
Data set [3] has as its system Staphylococcus epidermidis. Briefly: Antimicrobial activity against methicillin-resistant Staphylococcus epidermidis RP62A after 24 hrs by broth micro-dilution method. The format is functional. In a few lines:
(§1)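 MIC read as the lowest concentration giving complete inhibition of bacterial growth after 24 h of incubation. Pexiganan and a linear α-AApeptide were run alongside as positive controls.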

Data set [4] concerns Escherichia coli. Description: Induction of membrane disruption in Escherichia coli JM109 at 10 ug/ml after 2 hrs by Propidium iodide-staining based fluorescence microscopy. The format is functional, organism-based. The method in brief:
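E. coli exposed to 10 μg/mL for 2 h, then stained with DAPI, which labels all cells, and propidium iodide, which enters cells with damaged membranes. Red PI fluorescence imaged by fluorescence microscopy against untreated controls.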

Another data set relates to Enterococcus faecalis. Description: Antimicrobial activity against Vancomycin-resistant Enterococcus faecalis ATCC 700802 after 24 hrs by broth micro-dilution method. The settings on record: ATCC 700802, 24 h. The format is functional. The method in brief:
as §1

A further data set has as its system Staphylococcus aureus. Briefly: Antimicrobial activity against methicillin-resistant Staphylococcus aureus ATCC 33592 after 24 hrs by broth micro-dilution method. In kind it is functional. The settings on record: ATCC 33592, 24 h. In a few lines: as §1
Another data set relates to Candida albicans. Briefly: Antimicrobial activity against Candida albicans ATCC 10231 after 48 hrs by broth micro-dilution method. The settings on record: ATCC 10231, 48 h. The format is functional.
The next data set relates to Klebsiella pneumoniae. Briefly: Antimicrobial activity against Klebsiella pneumoniae ATCC 13383 after 24 hrs by broth micro-dilution method. The format is functional. The settings on record: ATCC 13383, 24 h.

By MIC is commonly meant the lowest concentration that inhibits growth of the organism. Lower therefore signals a more susceptible organism. One may read the HC50 as the concentration giving 50% haemolysis.

Values after ≈ are worked out from the molar mass of the structure shown. Active and inactive are the calls of the source. The calls are words filed in the database; no cut-off is given here.

`CCCCCCCCCCCCCCCC(=O)NCCN(C(=O)CCCN)[C@@H](Cc1ccccc1)C(=O)NCCN(C(=O)CCCN)[C@@H](Cc1ccccc1)C(=O)NCCN(C(=O)CCCN)[C@@H](Cc1ccccc1)C(=O)NCCN(C(=O)CCCN)[C@@H](Cc1ccccc1)C(=O)NCCN(C(=O)CCCN)[C@@H](Cc1ccccc1)C(N)=O`: the MIC in the data set with Pseudomonas aeruginosa amounted to 12 µg/mL (≈ 7.35 µM); in the data set on Bacillus subtilis it was 4 µg/mL (≈ 2.45 µM); in the data set with Escherichia coli [2], 4 µg/mL (≈ 2.45 µM); in data set [3], 10 µg/mL (≈ 6.13 µM); in the data set with Enterococcus faecalis, 4 µg/mL (≈ 2.45 µM); against Staphylococcus aureus, 8 µg/mL (≈ 4.9 µM). Also, the MIC with Candida albicans turned out to be 4 µg/mL (≈ 2.45 µM); in the data set with Klebsiella pneumoniae, 8 µg/mL (≈ 4.9 µM). Moreover, the HC10 in data set [1] is 20 µg/mL. Further, the HC50 in data set [1] is 250 µg/mL. For the same compound, in the data set on Escherichia coli [4], the outcome was Active.

For `CCCCCCCCCCCCCCCC(=O)NCCN(C(=O)CCC(C)C)[C@@H](CCCCN)C(=O)NCCN(C(=O)CCC(C)C)[C@@H](CCCCN)C(N)=O`, the minimum inhibitory concentration (MIC) with Pseudomonas aeruginosa is > 50 µg/mL; with Bacillus subtilis, 2 µg/mL (≈ 2.52 µM); in the data set on Escherichia coli [2] it was > 50 µg/mL; in data set [3], 10 µg/mL (≈ 12.6 µM); in the data set with Enterococcus faecalis, 1 µg/mL (≈ 1.26 µM); in the data set with Staphylococcus aureus, 5 µg/mL (≈ 6.3 µM). The figures for the minimal inhibitory concentration (MIC) in the data set with Candida albicans and with Klebsiella pneumoniae were 2 µg/mL (≈ 2.52 µM) and > 50 µg/mL, respectively. In addition, the HC10 in data set [1] was > 500 µg/mL. For the same compound, the HC50 in data set [1] was > 500 µg/mL.

Take `CCCCCCCCCCCCCCCC(=O)NCCN(C(C)=O)[C@@H](C)C(=O)NCCN(C(C)=O)[C@@H](C)C(=O)NCCN(C(=O)CCCN)[C@@H](CCCCN)C(=O)NCCN(C(=O)CCCN)[C@@H](CCCCN)C(=O)NCCN(C(=O)CCCN)[C@@H](CCCCN)C(N)=O`: the MIC amounted to 10 µg/mL (≈ 7.48 µM) in the data set on Pseudomonas aeruginosa; 4 µg/mL (≈ 2.99 µM) in the data set on Bacillus subtilis; 4 µg/mL (≈ 2.99 µM) with Escherichia coli [2]; 10 µg/mL (≈ 7.48 µM) in [3]; 20 µg/mL (≈ 15 µM) in the data set with Enterococcus faecalis; 8 µg/mL (≈ 5.98 µM) in the data set on Staphylococcus aureus. Further, the minimal inhibitory concentration (MIC) against Candida albicans was determined as 10 µg/mL (≈ 7.48 µM); in the data set on Klebsiella pneumoniae it was 20 µg/mL (≈ 15 µM). In data set [1], the HC10 came out at 100 µg/mL. For the same compound, the HC50 in data set [1] was > 500 µg/mL.

“H-GIGKFLKKAKKFGKAFVKILKK-NH2 [PEXIGANAN]”: the MIC in the data set on Pseudomonas aeruginosa was determined as 8 µg/mL; in the data set on Bacillus subtilis, 4 µg/mL; in the data set on Escherichia coli [2], 8 µg/mL; in data set [3] it was 8 µg/mL; against Enterococcus faecalis it was 32 µg/mL; against Staphylococcus aureus, 16 µg/mL. Moreover, the values for the MIC with Candida albicans and in the data set with Klebsiella pneumoniae were 124 µg/mL and 8 µg/mL, respectively. Moreover, the HC10 in data set [1] worked out at 181 µg/mL. Moreover, the HC50 in data set [1] was determined as 495 µg/mL.

For the compound `CCCCCCCCCCCCCCCC(=O)NCCN(C(=O)CCc1ccccc1)[C@@H](CCCCN)C(=O)NCCN(C(=O)CCc1ccccc1)[C@@H](CCCCN)C(=O)NCCN(C(=O)CCc1ccccc1)[C@@H](CCCCN)C(N)=O`, the MIC against Pseudomonas aeruginosa is > 50 µg/mL; in the data set on Bacillus subtilis it was 2 µg/mL (≈ 1.72 µM); in the data set on Escherichia coli [2], > 50 µg/mL; in [3], 20 µg/mL (≈ 17.2 µM); in the data set with Enterococcus faecalis, 10 µg/mL (≈ 8.58 µM); in the data set with Staphylococcus aureus, 8 µg/mL (≈ 6.86 µM). For the same compound, the MIC with Candida albicans and in the data set on Klebsiella pneumoniae was > 50 µg/mL throughout. In addition, the HC10 in [1] is 15 µg/mL. Also, the HC50 in [1] came to 150 µg/mL.

For the compound `CCCCCCCCCCCCCCCC(=O)NCCN(C(=O)CCc1ccccc1)[C@@H](CCCCN)C(=O)NCCN(C(=O)CCc1ccccc1)[C@@H](CCCCN)C(N)=O`, the MIC against Pseudomonas aeruginosa is > 50 µg/mL; with Bacillus subtilis, 4 µg/mL (≈ 4.64 µM); against Escherichia coli [2] it was > 50 µg/mL; in data set [3], 15 µg/mL (≈ 17.4 µM); in the data set on Enterococcus faecalis it was 3 µg/mL (≈ 3.48 µM); against Staphylococcus aureus, 8 µg/mL (≈ 9.28 µM). Besides, the minimal inhibitory concentration (MIC) against Candida albicans was 2 µg/mL (≈ 2.32 µM); against Klebsiella pneumoniae, > 50 µg/mL. Also, the HC10 in data set [1] is > 500 µg/mL. Further, the HC50 in data set [1] was > 500 µg/mL.

Take `CCCCCCCCCCCCCCCC(=O)NCCN(C(=O)CCCN)[C@@H](Cc1ccccc1)C(=O)NCCN(C(=O)CCCN)[C@@H](Cc1ccccc1)C(=O)NCCN(C(=O)CCCN)[C@@H](Cc1ccccc1)C(N)=O`: the MIC in the data set on Pseudomonas aeruginosa was determined as 20 µg/mL (≈ 18.5 µM); against Bacillus subtilis it was 2 µg/mL (≈ 1.85 µM); with Escherichia coli [2], 8 µg/mL (≈ 7.4 µM); in data set [3], 8 µg/mL (≈ 7.4 µM); against Enterococcus faecalis, 4 µg/mL (≈ 3.7 µM); against Staphylococcus aureus it was 4 µg/mL (≈ 3.7 µM). For the same compound, the minimal inhibitory concentration (MIC) in the data set with Candida albicans was 3 µg/mL (≈ 2.77 µM); with Klebsiella pneumoniae it was > 50 µg/mL. Also, the HC10 in data set [1] came out at 50 µg/mL. Moreover, the HC50 in [1] amounted to 300 µg/mL.

On to `CCCCCCCCCCCCCCCC(=O)NCCN(C(C)=O)[C@@H](C)C(=O)NCCN(C(C)=O)[C@@H](C)C(=O)NCCN(C(=O)CCCN)[C@@H](Cc1ccccc1)C(=O)NCCN(C(=O)CCCN)[C@@H](Cc1ccccc1)C(=O)NCCN(C(=O)CCCN)[C@@H](Cc1ccccc1)C(N)=O`, for which the minimal inhibitory concentration (MIC) against Pseudomonas aeruginosa worked out at 8 µg/mL (≈ 5.74 µM); against Bacillus subtilis it was 2 µg/mL (≈ 1.43 µM); in the data set with Escherichia coli [2], 30 µg/mL (≈ 21.5 µM); in data set [3], 4 µg/mL (≈ 2.87 µM); in the data set with Enterococcus faecalis, 4 µg/mL (≈ 2.87 µM); against Staphylococcus aureus, 4 µg/mL (≈ 2.87 µM). In addition, the MIC came out at 20 µg/mL (≈ 14.3 µM) in the data set on Candida albicans and 8 µg/mL (≈ 5.74 µM) against Klebsiella pneumoniae. In addition, in data set [1], the HC10 stood at 40 µg/mL. For the same compound, the concentration for 50% haemolysis (HC50) in data set [1] turned out to be 400 µg/mL.

For the origin of these results see ChEMBL document CHEMBL2150929, “Lipidated peptidomimetics with improved antimicrobial activity” (ACS Med Chem Lett, 2012).
